Most compounds without a hit are left out; they make up all but 2% or so of the library.
PPC-1+TRAIL kill = kills PPC-1 cancer cells in the presence of TRAIL | PPC-1 cells + TRAIL, ATPLite viability luminescence | cell killing (% activity), % at 4 µM or 5 µM | hit rate 0.41% among 220,000 | AID 1443;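 active means cell killing above 50% in the first pass at 4 µM, then a duplicate retest at 5 µM averaging 50% or more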
FLuc stim CS = firefly luciferase counter-screen for stimulation assays; AID 1027; P08659; activation factor at 10 µM; ATPlite luciferase biochemical, luminescence, 10 min; 0 = ATP-free wells, 1 = DMSO control; 200,000 tested, under 10 active;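 active means luciferase activation factor, scaled between plate controls, of at least 2 with compound at 10 µM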
Target sequence (P08659 whole entry, looked up): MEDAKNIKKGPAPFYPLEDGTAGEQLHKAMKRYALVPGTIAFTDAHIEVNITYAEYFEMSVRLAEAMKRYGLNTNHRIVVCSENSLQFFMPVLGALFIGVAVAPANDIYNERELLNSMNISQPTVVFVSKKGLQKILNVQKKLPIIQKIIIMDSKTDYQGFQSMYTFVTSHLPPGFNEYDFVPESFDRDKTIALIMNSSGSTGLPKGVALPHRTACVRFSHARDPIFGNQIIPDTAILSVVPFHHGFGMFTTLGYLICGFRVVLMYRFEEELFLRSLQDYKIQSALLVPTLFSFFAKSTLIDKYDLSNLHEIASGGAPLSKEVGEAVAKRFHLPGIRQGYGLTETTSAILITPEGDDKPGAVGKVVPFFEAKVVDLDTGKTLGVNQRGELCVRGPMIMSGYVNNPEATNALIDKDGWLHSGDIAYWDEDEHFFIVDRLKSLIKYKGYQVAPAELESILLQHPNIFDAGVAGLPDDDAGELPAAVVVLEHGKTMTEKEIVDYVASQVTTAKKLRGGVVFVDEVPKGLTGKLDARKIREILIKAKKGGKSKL
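System: luciferase plus luciferin reagent, cell-free; medium: PBS as buffer for the ATP substrate; dosing: test compounds dosed from 2 mM stocks in 100% DMSO; timing: 10 min post-reagent at room temperature; measured by: luminescence measurement of luciferase light output; evaluation: luciferase activation, seen as luminescence increase over controls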
TRAIL sens C8 = sensitizes caspase-8 expressing cells to TRAIL; NB7+C8 cells + TRAIL, ATPlite viability luminescence; inhibition (viability loss, TRAIL sensitization), % at 10 µM; AID 624354; hit rate 1% among 360,000;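 active means compounds causing at least 50% loss of cell viability in the single-dose screen, relative to plate controls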
HSP90 inh = blocks HSP90-mediated luciferase refolding in reticulocyte lysate; inhibition, % at 5.6 µM; hit rate 0.91% among 290,000; AID 1789; Rabbit reticulocyte lysate, luciferase refolding luminescence, 3 h;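 active means inhibition above the screen-wide mean plus 3 SD, computed separately per campaign, cut at about 16% in these data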;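 further: inhibitors lower the luminescence because luciferase stays unfolded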
FLuc inh counter = counter-screen for luciferase assay inhibitors: firefly luciferase inhibition; inhibition, % at 10 µM; ATPLite firefly luciferase biochemical luminescence, 10 min; hit rate 1.5% among 200,000; P08659; AID 1006;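 active means inhibition above about 50% when tested at 10 µM, limit read from the data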
HSP90 inh confirm = HSP90 inhibition, confirmation assay. shares compounds with HSP90 inh. rabbit reticulocyte lysate, luciferase refolding luminescence, 3 h. inhibition, % at 5.9 µM. hit rate 64% among 2,300; in the data active means inhibition above about 18%
FLuc counter = firefly luciferase inhibition, HSP90 counter-screen; shares compounds with HSP90 inh; purified native firefly luciferase, luminescence; inhibition, % at 5.9 µM; hit rate 48% among 2,300; AID 1847;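 active means inhibition above the mean inhibition of all tested sample wells plus 3 SD, cut at about 10% in these data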
Numbers stand for hits.

For COC(=O)c1ccc(Nc2nc3ccc(C)cc3n3cnnc23)cc1 the results were TRAIL sens C8 inactive, HSP90 inh 38, HSP90 inh confirm 42 and FLuc counter 10.
N#Cc1c(N)nc2c(c1-c1ccccc1)CCC2 was read as PPC-1+TRAIL kill inactive, FLuc stim CS inactive, TRAIL sens C8 inactive, HSP90 inh inactive and FLuc inh counter inactive.
O=C(O)c1ccc(N/N=C/c2ccc(C(F)(F)F)cc2)cc1 was read as PPC-1+TRAIL kill inactive, FLuc stim CS inactive, TRAIL sens C8 inactive, HSP90 inh 77, FLuc inh counter inactive, HSP90 inh confirm 86 and FLuc counter 81.
Screening Cc1nc(C)c(-c2csc(Nc3ccc(N)cc3)n2)s1 returned TRAIL sens C8 inactive and HSP90 inh inactive.
For C#CCn1c(=NC(=O)c2ccco2)sc2cccc(Cl)c21 the results were PPC-1+TRAIL kill inactive, TRAIL sens C8 inactive and HSP90 inh inactive.
C[C@H](O)[C@@H]1C(=O)N2CCc3c([nH]c4ccccc34)[C@@H]2C[C@@H]1N(C)Cc1ccc2c(c1)OCO2 was read as TRAIL sens C8 inactive.
Screening N#CC1(NC(=O)CN2C(=O)c3ccccc3C2=O)CCCCC1 returned TRAIL sens C8 inactive.
`Cc1[nH]n(-c2ccccc2)c(=O)c1C(c1ccc(O)c([N+](=O)[O-])c1)c1c(C)[nH]n(-c2ccccc2)c1=O` gave TRAIL sens C8 inactive, HSP90 inh 26, HSP90 inh confirm inactive and FLuc counter inactive.
For Cc1coc2c1C(=O)C(=O)c1c-2ccc2c1CCCC2(C)C the results were PPC-1+TRAIL kill inactive, FLuc stim CS inactive, TRAIL sens C8 inactive, HSP90 inh inactive and FLuc inh counter inactive.
Screening Cc1ccc(NC(=S)Nc2cccc3ccccc23)cc1F returned TRAIL sens C8 inactive, HSP90 inh 19, HSP90 inh confirm 30 and FLuc counter inactive.
`Cc1cccc(NC(=O)c2ccc3c(c2)OCCO3)c1` gave TRAIL sens C8 87, HSP90 inh 34, HSP90 inh confirm 48 and FLuc counter 36.
For Cc1cccc(Nc2nc(-c3cccs3)cs2)n1 the results were PPC-1+TRAIL kill inactive, FLuc stim CS inactive, TRAIL sens C8 inactive, HSP90 inh inactive and FLuc inh counter inactive.
Clc1ccc(/C=N/Nc2nnc(Cl)c3ccccc23)cc1 was read as PPC-1+TRAIL kill inactive, FLuc stim CS inactive, TRAIL sens C8 inactive, HSP90 inh inactive and FLuc inh counter inactive.
`CCOC(=O)C1(C(=O)OCC)NC(=O)CC1C(C)C` (stereo unspecified) gave TRAIL sens C8 inactive.
NC(=O)c1ccc(N=Nc2c(O)c3ccccc3[nH]c2=O)cc1 was read as PPC-1+TRAIL kill inactive, HSP90 inh inactive, HSP90 inh confirm inactive and FLuc counter inactive.

Bioassay records from PubChem.
